The text below walks through data of ChEMBL document CHEMBL3351280, “Exploration and pharmacokinetic profiling of phenylalanine based carbamates as novel substance p 1-7 analogues” (ACS Med Chem Lett, 2014).

Peptide text beside a SMILES is read from it.

The nature of data set [1]: in vitro. To be noted: human, Caco-2.
Data set [2] can be described thus: Drug uptake in CHOK1 cells at 25 uM. The following applies: chinese hamster, cho-k1, 25 µM. The data set is classed as ADME, cell-based, Cricetulus griseus.
Data set [3] can be described thus: in vitro. The following applies: human, Caco-2. The source holds these as a separate data set.
Data set [4] addresses T1, Solute carrier family 15 member 1 (Homo sapiens, UniProt P46059).
T1 sequence (P46059 whole entry): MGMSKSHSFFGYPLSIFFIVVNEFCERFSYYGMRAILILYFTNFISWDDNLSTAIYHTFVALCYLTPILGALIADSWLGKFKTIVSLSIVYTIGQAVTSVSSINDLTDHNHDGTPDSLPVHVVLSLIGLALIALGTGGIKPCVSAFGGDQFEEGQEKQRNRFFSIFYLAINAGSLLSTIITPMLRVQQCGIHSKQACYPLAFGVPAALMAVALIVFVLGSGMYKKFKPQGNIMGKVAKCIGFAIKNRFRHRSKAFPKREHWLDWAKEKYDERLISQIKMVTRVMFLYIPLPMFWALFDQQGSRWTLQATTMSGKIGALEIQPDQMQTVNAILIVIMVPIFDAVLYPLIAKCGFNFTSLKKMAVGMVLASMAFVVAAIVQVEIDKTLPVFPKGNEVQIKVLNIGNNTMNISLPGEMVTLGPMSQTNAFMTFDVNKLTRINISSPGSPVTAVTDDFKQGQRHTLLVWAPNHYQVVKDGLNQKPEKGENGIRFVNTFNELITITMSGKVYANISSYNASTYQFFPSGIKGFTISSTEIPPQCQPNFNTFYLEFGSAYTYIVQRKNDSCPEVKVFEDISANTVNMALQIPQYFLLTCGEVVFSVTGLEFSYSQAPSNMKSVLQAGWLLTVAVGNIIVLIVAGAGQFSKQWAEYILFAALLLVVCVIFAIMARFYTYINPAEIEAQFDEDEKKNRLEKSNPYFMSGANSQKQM
Put plainly: Drug uptake in CHO-PepT1 cells expressing PepT1 (unknown origin) assessed as transporter mediated uptake at 25 uM. The following applies: chinese hamster, cho-pept1, 25 µM. The data set is classed as ADME, cell-based, Cricetulus griseus.

Data set [5] is described as follows: Half life in human plasma at 25 uM. The data set is classed as ADME, cell-free.
Data set [6] in a line: in vitro. To be noted: human, Caco-2. The source holds these as a separate data set.
Data set [7] is described as follows: Half life in rat plasma at 25 uM. The data set is classed as ADME, cell-free.
Another data set concerns PepT1. The experiment in a line: in vitro. The following applies: chinese hamster, CHO-PepT1 cells and CHO-K1 cells.
Data set [8] is described as follows: Intrinsic clearance in human liver microsomes at 25 uM. To be noted: read-out: CLH. The data set is classed as ADME.
The nature of data set [9]: Intrinsic clearance in human microsomes. The data set is classed as ADME, Microsome.
In data set [10] the test system is Plasma. The experiment in a line: Drug recovery in rat plasma at 10 uM. The data set is classed as ADME, cell-free.
The nature of data set [11]: Intrinsic clearance in rat microsomes. The data set is classed as ADME, Microsome.
The test system of data set [12] is Plasma. The experiment in a line: Drug recovery in human plasma at 10 uM. The data set is classed as ADME, cell-free. The gist of the method:
(§1)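 Human plasma protein binding was measured by equilibrium dialysis. The read-outs were fraction unbound and mass recovery.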

Data set [13] can be described thus: Apparent permeability from apical to basolateral side in human Caco2 cells at 100 uM. The data set is classed as ADME, cell-based. To be noted: Caco-2. An outline of the steps:
(§2)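 Caco-2 monolayers; apparent permeability coefficients (Papp) calculated from transport rates in the apical-to-basolateral and basolateral-to-apical directions. Efflux ratio is Papp(b–a)/Papp(a–b). The test concentration was 100 μM, or 25 μM for poorly soluble compounds after further dilution. Values are given as mean ± SD.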

Data set [14] in a line: Half life in rat plasma at 100 uM. The data set is classed as ADME, cell-free.
Data set [15] concerns the target T1, Solute carrier family 15 member 1. The experiment in a line: Drug uptake in CHO-PepT1 cells expressing PepT1 (unknown origin) assessed as transporter mediated uptake at 100 uM. The data set is classed as ADME, cell-based, Cricetulus griseus. To be noted: chinese hamster, cho-pept1, 100 µM. The gist of the method: (§3)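 Uptake was measured in CHO-PepT1 cells, which are stably transfected with PepT1, and in CHO-K1 cells as the control. It is expressed as pmol/mg protein/min. […] A PepT1/K1 uptake ratio above 1 was taken to indicate a PepT1 substrate. Values are mean ± SD.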

The nature of data set [16]: Apparent permeability from basolateral to apical side in human Caco2 cells at 100 uM. The data set is classed as ADME, cell-based. To be noted: Caco-2. An outline of the steps:
as §2
A general note: Caco-2 cells form a polarised layer with tight junctions and transporters.

The nature of data set [17]: Intrinsic clearance in human liver microsomes at 100 uM. To be noted: read-out: CLH. The data set is classed as ADME. (Liver microsomes are vesicles of endoplasmic reticulum, rich in cytochrome P450 enzymes.)
Data set [18] is described as follows: Drug uptake in CHOK1 cells at 100 uM. To be noted: chinese hamster, cho-k1, 100 µM. The data set is classed as ADME, cell-based, Cricetulus griseus. The gist of the method:
as §3

Data set [19] in a line: Half life in human plasma at 100 uM. The data set is classed as ADME, cell-free.
A further data set concerns Brain. The experiment in a line: Unbound brain volume of distribution in rat at 10 uM. The data set is classed as ADME, tissue-based. The following applies: in vivo.
Data set [20] is described as follows: Drug recovery in rat brain at 10 uM. The data set is classed as ADME, tissue-based. To be noted: read-out: Drug recovery.
In a further data set the target is Cytochrome P450 2C9 (Homo sapiens, UniProt P11712). The experiment in a line: Inhibition of CYP2C9 (unknown origin). The data set is classed as ADME.
A short description of data set [21]: Fraction unbound in human plasma at 10 uM. The data set is classed as ADME, cell-free. An outline of the steps:
as §1

The nature of data set [22]: Fraction unbound in rat plasma at 10 uM. The data set is classed as ADME, cell-free.
The target in a further data set is Cytochrome P450 2D6 (Homo sapiens, UniProt P10635). Put plainly: Inhibition of CYP2D6 (unknown origin). The data set is classed as ADME.
A short description of data set [23]: Fraction unbound in rat brain at 10 uM. The data set is classed as ADME, tissue-based.
Another data set has as its system Hepatocyte. Put plainly: Intrinsic clearance in rat hepatocytes. The data set is classed as ADME, cell-based.
Data set [24] is described as follows: Efflux ratio of apparent permeability from basolateral to apical side to apical to basolateral side of human Caco2 cells. The following applies: Caco-2. The data set is classed as ADME, cell-based. The gist of the method:
(§4)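 Caco-2 monolayers; apparent permeability coefficients (Papp) calculated from transport rates in the apical-to-basolateral and basolateral-to-apical directions. Efflux ratio is Papp(b–a)/Papp(a–b). Values are given as mean ± SD.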

Data set [25] is described as follows: Apparent permeability from apical to basolateral side in human Caco2 cells. To be noted: Caco-2. The data set is classed as ADME, cell-based. The gist of the method: as §4
For a further data set, the target named is T2, Cytochrome P450 1A2 (Homo sapiens, UniProt P05177).
T2 sequence (P05177 whole entry): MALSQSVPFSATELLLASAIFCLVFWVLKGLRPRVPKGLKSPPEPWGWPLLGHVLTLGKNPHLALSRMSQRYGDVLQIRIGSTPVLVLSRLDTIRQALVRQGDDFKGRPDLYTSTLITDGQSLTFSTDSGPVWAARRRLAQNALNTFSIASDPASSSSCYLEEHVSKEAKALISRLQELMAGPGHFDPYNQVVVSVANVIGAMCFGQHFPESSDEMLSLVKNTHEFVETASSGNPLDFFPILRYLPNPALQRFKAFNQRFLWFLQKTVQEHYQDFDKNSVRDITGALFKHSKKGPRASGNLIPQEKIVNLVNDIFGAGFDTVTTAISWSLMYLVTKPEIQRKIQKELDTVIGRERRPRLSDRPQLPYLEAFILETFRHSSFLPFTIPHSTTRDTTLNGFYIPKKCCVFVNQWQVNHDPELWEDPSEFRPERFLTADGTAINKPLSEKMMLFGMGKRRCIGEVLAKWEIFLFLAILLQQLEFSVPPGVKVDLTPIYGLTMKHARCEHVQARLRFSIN
Put plainly: Inhibition of CYP1A2 (unknown origin). The data set is classed as ADME.

The target in the next data set is Cytochrome P450 3A4 (Homo sapiens, UniProt P08684). The experiment in a line: Inhibition of CYP3A4 (unknown origin). The data set is classed as ADME.

What is called efflux ratio is the permeability from basolateral to apical divided by that in the opposite direction, in the common usage. By Papp A→B is commonly meant the apparent permeability from the apical to the basolateral side of a cell layer. Usually half-life stands for the time needed for the level to fall by half in the phase considered. A word on the Papp B→A: it is how fast a substance crosses the layer from the basolateral side. A word on the fraction unbound: it is free concentration divided by total concentration. High values mean weak binding, low ones extensive binding.

Cytochrome P450 2D6, sequence (P10635 whole entry): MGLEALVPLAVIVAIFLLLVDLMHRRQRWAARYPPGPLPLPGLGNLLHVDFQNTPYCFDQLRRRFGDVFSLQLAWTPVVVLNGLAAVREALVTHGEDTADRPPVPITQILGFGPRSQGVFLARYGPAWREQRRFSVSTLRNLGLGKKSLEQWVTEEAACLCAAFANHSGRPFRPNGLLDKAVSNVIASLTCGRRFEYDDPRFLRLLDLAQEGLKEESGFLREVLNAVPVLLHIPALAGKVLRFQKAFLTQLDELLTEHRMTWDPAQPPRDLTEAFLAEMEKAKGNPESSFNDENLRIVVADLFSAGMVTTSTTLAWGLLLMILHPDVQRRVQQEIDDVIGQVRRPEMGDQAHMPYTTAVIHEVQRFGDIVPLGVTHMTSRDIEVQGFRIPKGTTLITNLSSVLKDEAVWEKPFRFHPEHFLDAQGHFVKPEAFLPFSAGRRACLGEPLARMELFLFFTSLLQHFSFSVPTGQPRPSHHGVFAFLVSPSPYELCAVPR
Cytochrome P450 2C9, sequence (P11712 whole entry): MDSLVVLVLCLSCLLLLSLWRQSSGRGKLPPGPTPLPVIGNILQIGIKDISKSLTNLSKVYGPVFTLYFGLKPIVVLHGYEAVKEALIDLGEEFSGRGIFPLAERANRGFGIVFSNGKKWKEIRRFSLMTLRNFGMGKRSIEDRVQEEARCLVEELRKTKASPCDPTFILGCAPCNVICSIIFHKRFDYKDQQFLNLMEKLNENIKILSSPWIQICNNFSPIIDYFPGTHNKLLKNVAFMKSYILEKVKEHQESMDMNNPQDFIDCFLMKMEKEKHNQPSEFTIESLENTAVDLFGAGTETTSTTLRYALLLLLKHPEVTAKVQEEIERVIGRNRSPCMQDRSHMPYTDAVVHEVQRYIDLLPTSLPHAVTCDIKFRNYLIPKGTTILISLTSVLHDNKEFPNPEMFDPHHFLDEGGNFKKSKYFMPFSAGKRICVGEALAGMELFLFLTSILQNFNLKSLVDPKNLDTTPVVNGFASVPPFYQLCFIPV
Cytochrome P450 3A4, sequence (P08684 whole entry): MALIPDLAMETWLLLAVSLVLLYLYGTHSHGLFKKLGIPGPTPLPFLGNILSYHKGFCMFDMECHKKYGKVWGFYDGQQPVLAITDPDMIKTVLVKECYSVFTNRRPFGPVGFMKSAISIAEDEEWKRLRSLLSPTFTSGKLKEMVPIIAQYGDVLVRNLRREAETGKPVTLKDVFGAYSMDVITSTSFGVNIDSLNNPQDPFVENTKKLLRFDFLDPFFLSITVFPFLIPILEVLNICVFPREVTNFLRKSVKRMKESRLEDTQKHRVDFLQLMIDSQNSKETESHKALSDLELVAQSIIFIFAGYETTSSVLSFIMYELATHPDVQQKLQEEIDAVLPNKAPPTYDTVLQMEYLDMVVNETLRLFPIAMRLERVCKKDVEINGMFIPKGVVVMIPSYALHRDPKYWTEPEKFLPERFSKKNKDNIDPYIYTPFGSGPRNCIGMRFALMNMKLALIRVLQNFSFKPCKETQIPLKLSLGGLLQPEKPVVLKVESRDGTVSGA

As for `N#CNC(=O)[C@H](Cc1ccccc1)NC(=O)OCc1ccccc1`, the efflux ratio at 25 µM in “in vitro [1]” stood at 1.2. The Drug uptake in data set [2] and in data set [4] was 4 pmol/min/mg throughout. The compound further yielded a Papp A→B at 25 µM in “in vitro [3]” of 52 ×10⁻⁶ cm/s. In addition, the values for the half-life at 25 µM in data set [5] and in data set [7] were 6.6 h and 8.7 h, respectively. This compound also gave a Papp B→A at 25 µM in “in vitro [6]” of 62 ×10⁻⁶ cm/s. In the data set with PepT1, the uptake ratio at 25 µM was found to be 1. Also, the microsomal CLint at 25 µM in [8] stood at 11 µL/min/mg.

Consider `NC(=O)[C@H](Cc1ccccc1)NC(=O)[C@@H](N)Cc1ccccc1` (H-Phe-Phe-NH2), for which the microsomal CLint amounted to 97.3 µL/min/mg in data set [9] and 103 µL/min/mg in data set [11]. Moreover, the figures for the Drug recovery with Plasma [10] and with Plasma [12] were 1% and 22%, respectively.

`CS(=O)(=O)NC(=O)[C@H](Cc1ccccc1)NC(=O)OCc1ccccc1`: the Papp A→B at 100 µM in data set [13] turned out to be 6 ×10⁻⁶ cm/s. Also, the half-life at 100 µM in data set [14] was 6.9 h; in data set [19] it was 26.7 h. Moreover, the Drug uptake in data set [15] came to 90 pmol/min/mg; in data set [18], 77 pmol/min/mg. In addition, the Papp B→A at 100 µM in data set [16] is 3 ×10⁻⁶ cm/s. Moreover, the microsomal CLint at 100 µM in data set [17] worked out at 17 µL/min/mg.

In the case of `O=C(N[C@@H](Cc1ccccc1)C(=O)NO)OCc1ccccc1`, the Drug uptake was determined as 4 pmol/min/mg in [2] and 5 pmol/min/mg in data set [4]. The same compound returned a Papp A→B at 25 µM in the data set “in vitro [3]” of 60 ×10⁻⁶ cm/s. Also, the results for the half-life at 25 µM in data set [5] and in data set [7] were 7.9 h and 0.06 h, respectively. This compound also registered a Papp B→A at 25 µM in “in vitro [6]” of 45 ×10⁻⁶ cm/s. In addition, in data set [8], the microsomal CLint at 25 µM stood at 23 µL/min/mg.

Consider `NC(=O)[C@@H]1[C@H](c2ccccc2)CCN1C(=O)[C@@H](N)Cc1ccccc1`, for which the Drug recovery in the data set on Plasma [10] and in the data set with Plasma [12] was over 95% each time. This compound came in with a Vdu in the data set with Brain of 3.4 mL/g. Moreover, the recovery at 10 µM in data set [20] is over 95%.

For the compound `O=C(N[C@@H](Cc1ccccc1)c1nnc(-c2ccccc2)o1)OCc1ccccc1`, the values for the Drug uptake in data set [2] and in data set [4] were 1128 pmol/min/mg and 1082 pmol/min/mg, respectively. Moreover, the half-life at 25 µM in [5] is 11.2 h; in data set [7], 8.7 h. Further, the microsomal CLint at 25 µM in data set [8] worked out at 287 µL/min/mg.

On to `NC(=O)[C@H](Cc1ccccc1)NC(=O)OCc1ccccc1`, for which the microsomal CLint in data set [9] was found to be 22.6 µL/min/mg; in data set [11] it was 21.2 µL/min/mg. In addition, the Drug recovery in the data set on Plasma [10] was over 70%; with Plasma [12], over 65%. The same compound had a Vdu in the data set on Brain of 6 mL/g. The INH at Cytochrome P450 2C9, on Cytochrome P450 2D6, on Cytochrome P450 1A2 and on Cytochrome P450 3A4 was over 20 µM each time. For the same compound, the fraction unbound at 10 µM in data set [21] was determined as 0.19; in data set [22], 0.18; in data set [23] it was 0.17. For the same compound, the recovery at 10 µM in data set [20] was over 95%. In the data set with Hepatocyte, this compound registered a CLH of 39.4 µL/min/mg. Moreover, the efflux ratio in [24] amounted to 1. For the same compound, in [25], the Papp A→B stood at 31 ×10⁻⁶ cm/s.

`O=C(N[C@@H](Cc1ccccc1)C(=O)NNC(=O)c1ccccc1)OCc1ccccc1`: the efflux ratio at 25 µM in the data set “in vitro [1]” stood at 1.3. For the same compound, the Drug uptake in [2] was 156 pmol/min/mg; in [4] it was 127 pmol/min/mg. Further, the Papp A→B at 25 µM in the data set “in vitro [3]” was determined as 11 ×10⁻⁶ cm/s. The half-life at 25 µM in [5] is 9.9 h; in [7] it was 0.31 h. Besides, the Papp B→A at 25 µM in “in vitro [6]” worked out at 14 ×10⁻⁶ cm/s. Besides, the uptake ratio at 25 µM with PepT1 amounted to 0.8. In addition, the microsomal CLint at 25 µM in data set [8] came out at 65 µL/min/mg.
